{"source": "ChEMBL document CHEMBL1123257", "about": "“Synthesis of sulfur analogues of alkyl lysophospholipid and neoplastic cell growth inhibitory properties” (1986)", "type_in_all_cases": "functional", "key": {"BG-1 cell line [1]": {"test_system": "BG-1 cell line", "assay": "Compound was evaluated for its effect on colony growth of human ovarian adenocarcinoma cell line BG-1 at 10.0 ug/mL", "outline": "(§1)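 Single-cell suspensions of BG-1 or BG-3 human ovarian carcinoma cells (derived from primary explants, now kept in continuous culture) were plated in soft agarose clonogenic culture. Cells were exposed continuously to phospholipid analogue over a three-log concentration range, with untreated cultures as controls. After 7 days at 37 °C/7.5% CO2, colonies were scored by inverted microscopy and automated image analysis.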"}, "BG-1 cell line [2]": {"test_system": "BG-1 cell line", "assay": "Compound was evaluated for its effect on colony growth of human ovarian adenocarcinoma cell line BG-1 at 3.0 ug/mL", "outline": "as §1"}, "BG-1 cell line [3]": {"test_system": "BG-1 cell line", "assay": "Compound was evaluated for its effect on colony growth of human ovarian adenocarcinoma cell line BG-1 at 30.0 ug/mL", "outline": "as §1"}, "BG-3 [4]": {"test_system": "BG-3", "assay": "Compound was evaluated for its effect on colony growth of human ovarian adenocarcinoma cell line BG-3 at 0.0 ug/mL,", "outline": "as §1"}, "BG-3 [5]": {"test_system": "BG-3", "assay": "Compound was evaluated for its effect on colony growth of human ovarian adenocarcinoma cell line BG-3 at 0.03 ug/mL", "outline": "as §1"}, "BG-3 [6]": {"test_system": "BG-3", "assay": "Compound was evaluated for its effect on colony growth of human ovarian adenocarcinoma cell line BG-3 at 0.1 ug/mL", "outline": "as §1"}, "BG-3 [7]": {"test_system": "BG-3", "assay": "Compound was evaluated for its effect on colony growth of human ovarian adenocarcinoma cell line BG-3 at 0.3 ug/mL", "outline": "as §1"}, "BG-3 [8]": {"test_system": "BG-3", "assay": "Compound was evaluated for its effect on colony growth of human ovarian adenocarcinoma cell line BG-3 at 1.0 ug/mL", "outline": "as §1"}, "BG-3 [9]": {"test_system": "BG-3", "assay": "Compound was evaluated for its effect on colony growth of human ovarian adenocarcinoma cell line BG-3 at 10.0 ug/mL", "outline": "as §1"}, "BG-3 [10]": {"test_system": "BG-3", "assay": "Compound was evaluated for its effect on colony growth of human ovarian adenocarcinoma cell line BG-3 at 3.0 ug/mL", "outline": "as §1"}, "BG-3 [11]": {"test_system": "BG-3", "assay": "Compound was evaluated for its effect on colony growth of human ovarian adenocarcinoma cell line BG-3 at 30.0 ug/mL", "outline": "as §1"}, "BG-1 cell line [12]": {"test_system": "BG-1 cell line", "assay": "Compound was evaluated for its effect on colony growth of human ovarian adenocarcinoma cell line BG-1 at 0.0 ug/mL", "outline": "as §1"}, "BG-1 cell line [13]": {"test_system": "BG-1 cell line", "assay": "Compound was evaluated for its effect on colony growth of human ovarian adenocarcinoma cell line BG-1 at 0.03 ug/mL", "outline": "as §1"}, "BG-1 cell line [14]": {"test_system": "BG-1 cell line", "assay": "Compound was evaluated for its effect on colony growth of human ovarian adenocarcinoma cell line BG-1 at 0.1 ug/mL", "outline": "as §1"}, "BG-1 cell line [15]": {"test_system": "BG-1 cell line", "assay": "Compound was evaluated for its effect on colony growth of human ovarian adenocarcinoma cell line BG-1 at 0.3 ug/mL", "outline": "as §1"}, "BG-1 cell line [16]": {"test_system": "BG-1 cell line", "assay": "Compound was evaluated for its effect on colony growth of human ovarian adenocarcinoma cell line BG-1 at 1.0 ug/mL", "outline": "as §1"}}}
{"smiles": "CCCCCCCCCCCCCCCCSCC(COP(=O)([O-])OCC[N+](C)(C)C)OCC", "note": "(stereo unspecified)", "values": [{"measurement": "Control", "setting": "BG-1 cell line [1]", "value": 2, "unit": "%"}, {"measurement": "Control", "setting": "BG-1 cell line [2]", "value": 2, "unit": "%"}, {"measurement": "Control", "setting": "BG-1 cell line [3]", "value": 2, "unit": "%"}, {"measurement": "Control", "setting": "BG-3 [4]", "value": 100, "unit": "%"}, {"measurement": "Control", "setting": "BG-3 [5]", "value": 56, "unit": "%"}, {"measurement": "Control", "setting": "BG-3 [6]", "value": 54, "unit": "%"}, {"measurement": "Control", "setting": "BG-3 [7]", "value": 56, "unit": "%"}, {"measurement": "Control", "setting": "BG-3 [8]", "value": 17, "unit": "%"}, {"measurement": "Control", "setting": "BG-3 [9]", "value": 3, "unit": "%"}, {"measurement": "Control", "setting": "BG-3 [10]", "value": 2, "unit": "%"}, {"measurement": "Control", "setting": "BG-3 [11]", "value": 2, "unit": "%"}, {"measurement": "Control", "setting": "BG-1 cell line [12]", "value": 100, "unit": "%"}, {"measurement": "Control", "setting": "BG-1 cell line [13]", "value": 65, "unit": "%"}, {"measurement": "Control", "setting": "BG-1 cell line [14]", "value": 64, "unit": "%"}, {"measurement": "Control", "setting": "BG-1 cell line [15]", "value": 53, "unit": "%"}, {"measurement": "Control", "setting": "BG-1 cell line [16]", "value": 8, "unit": "%"}]}
